Assays:
[1] = Permeability assessed as human P-glycoprotein-mediated transport across basolateral to apical side expressed in pig LLC-PK1 cells by measuring membrane permeability time by Transwell experiment/liquid scintillation counting; format: ADME, cell-based
P-glycoprotein [2] = assay: Permeability assessed as human P-glycoprotein-mediated transport of basolateral to apical side in pig LLC-PK1 cells by measuring nontransporter-related passive membrane permeability by Transwell experiment/liquid scintillation counting; format: ADME, cell-based; conditions: read-out: permeability
P-glycoprotein [3] = assay: Permeability assessed as human P-glycoprotein-mediated transport across apical to basolateral side expressed in pig LLC-PK1 cells at 2 uM by liquid scintillation counting; format: ADME, cell-based
[4] = Protein binding in plasma (unknown origin); format: ADME, cell-free; conditions: read-out: PPB (converted)
P-glycoprotein [5] = assay: Permeability assessed as human P-glycoprotein-mediated transport of apical to basolateral side in pig LLC-PK1 cells by measuring nontransporter-related passive membrane permeability by Transwell experiment/liquid scintillation counting; format: ADME, cell-based; conditions: read-out: permeability
[6] = Drug uptake in human intestine at 5 mg, po; format: ADME, tissue-based; conditions: in vivo
[7] = target: T1, Broad substrate specificity ATP-binding cassette transporter ABCG2 (Homo sapiens, UniProt Q9UNQ0); assay: Inhibition of human BCRP expressed in MDCK2 cells assessed as reduction of [3H]E-sul substrate transport up to 100 uM by liquid scintillation counting; format: ADME, cell-based; conditions: mdck-ii
T1 sequence (Q9UNQ0 whole entry): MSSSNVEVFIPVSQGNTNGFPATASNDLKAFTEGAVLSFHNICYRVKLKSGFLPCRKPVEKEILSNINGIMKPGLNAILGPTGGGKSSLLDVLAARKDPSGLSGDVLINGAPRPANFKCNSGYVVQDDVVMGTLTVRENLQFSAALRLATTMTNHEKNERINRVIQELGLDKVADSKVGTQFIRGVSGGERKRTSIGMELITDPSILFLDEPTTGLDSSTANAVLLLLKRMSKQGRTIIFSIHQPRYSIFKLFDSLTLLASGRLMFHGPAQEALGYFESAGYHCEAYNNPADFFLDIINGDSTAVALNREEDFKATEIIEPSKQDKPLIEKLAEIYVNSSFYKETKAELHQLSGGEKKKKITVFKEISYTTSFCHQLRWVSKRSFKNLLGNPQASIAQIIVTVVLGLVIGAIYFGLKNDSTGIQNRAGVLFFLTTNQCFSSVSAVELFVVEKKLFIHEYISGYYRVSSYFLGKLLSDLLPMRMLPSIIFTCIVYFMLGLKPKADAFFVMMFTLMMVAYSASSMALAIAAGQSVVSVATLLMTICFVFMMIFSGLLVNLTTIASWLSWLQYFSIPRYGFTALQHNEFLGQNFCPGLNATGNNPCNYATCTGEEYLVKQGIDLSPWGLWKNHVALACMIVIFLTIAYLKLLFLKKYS
Summary of the method: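 Membrane vesicles made from MDCKII cells expressing BCRP or MRP2, and from parental cells (1 μg/μL protein). Run in Tris-sucrose buffer, pH 7.4, with 10 mM MgCl2, creatine phosphokinase and ATP, or AMP as control. Substrates: 0.035 μM [3H]E-sul for BCRP, 2 min; 0.033 μM [3H]E217βG for MRP2, 5 min; both at 37 °C. Stopped ice-cold, filtered, and counted by scintillation.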

P-glycoprotein [8] = assay: Permeability assessed as human P-glycoprotein-mediated transport across basolateral to apical side expressed in pig LLC-PK1 cells at 2 uM by liquid scintillation counting; format: ADME, cell-based
[9] = target: T2, Organic anion transporter 3 (Homo sapiens, UniProt Q8TCC7); assay: Inhibition of OAT3 (unknown origin) expressed in HEK293 cells assessed as reduction of [3H]E-sul substrate uptake at 100 uM by liquid scintillation counting; format: ADME, cell-based; conditions: hek293, 100 µM
T2 sequence (Q8TCC7 whole entry): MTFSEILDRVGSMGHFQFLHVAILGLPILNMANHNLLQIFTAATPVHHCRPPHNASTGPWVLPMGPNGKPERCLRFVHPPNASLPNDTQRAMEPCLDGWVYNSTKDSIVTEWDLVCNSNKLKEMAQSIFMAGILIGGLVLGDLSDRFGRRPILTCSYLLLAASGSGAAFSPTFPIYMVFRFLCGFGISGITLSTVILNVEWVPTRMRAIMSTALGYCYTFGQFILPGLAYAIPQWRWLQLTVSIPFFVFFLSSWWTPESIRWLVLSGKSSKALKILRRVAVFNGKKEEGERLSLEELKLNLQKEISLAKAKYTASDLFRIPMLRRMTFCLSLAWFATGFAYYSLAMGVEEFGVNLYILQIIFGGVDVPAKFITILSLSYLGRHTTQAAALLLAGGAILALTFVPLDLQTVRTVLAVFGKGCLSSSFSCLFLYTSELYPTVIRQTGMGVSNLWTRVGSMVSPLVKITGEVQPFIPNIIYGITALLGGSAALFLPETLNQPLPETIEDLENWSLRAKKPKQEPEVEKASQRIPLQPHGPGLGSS
Summary of the method: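 HEK293 cells transiently transfected with OAT, OATP or OCT plasmid (FuGENE6; 24 h, then 24 h more with sodium butyrate), or stable OCTN1/OCTN2 lines; vector-transfected cells as control. Washed, preincubated 15–60 min at 37 °C in modified Krebs-Henseleit/25 mM HEPES buffer. Uptake of radiolabelled substrate, 100 µM inhibitor. Cells lysed in NaOH and counted by scintillation; counts normalised to medium radioactivity and Lowry protein; vector uptake subtracted.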

[10] = Maximal inhibition of human P-glycoprotein expressed in pig LLC-PK1 cells assessed as reduction of [3H]digoxin substrate transport at 100 uM by liquid scintillation counting; format: ADME, cell-based; conditions: llc-pk1, 100 µM
Summary of the method: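 P-gp-expressing and parental LLC-PK1 monolayers were grown on transwell inserts for 6–7 days to confluence and switched to serum-free M199 1 h before assay. [3H]digoxin was given apical-to-basal or basal-to-apical, with inhibitor in both chambers, at 37 °C, solvent ≤0.5%. Receiver samples were scintillation-counted and Papp taken from the linear phase. Results are % of control BtoA transport, mean ± S.D., n≥3.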

CC#CCn1c(N2CCC[C@@H](N)C2)nc2c1c(=O)n(Cc1nc(C)c3ccccc3n1)c(=O)n2C [LINAGLIPTIN]
Time [1]: 2.71 h
Papp B→A (P-glycoprotein [2]): 14.7 ×10⁻⁶ cm/s
Papp A→B at 2 µM (P-glycoprotein [3]): 4.21 ×10⁻⁶ cm/s
fraction unbound [4]: 0.2
Papp A→B (P-glycoprotein [5]): 27.3 ×10⁻⁶ cm/s
Drug uptake [6]: 42.3 µM
inhibition (INH) [7]: 24.7%
Papp B→A at 2 µM (P-glycoprotein [8]): 39.4 ×10⁻⁶ cm/s
inhibition (INH) [9]: 0%
inhibition (INH) [10]: Active

— ChEMBL document CHEMBL3525903 (Drug Metab Dispos, 2013)
